From PubChem
hERG rescue: hERG rescue from dofetilide block, primary screen, cell-based, CHO-hERG, FluxOR thallium flux, dofetilide IC70; Voltage-gated inwardly rectifying potassium channel KCNH2 (Homo sapiens), Q12809; dofetilide IC70 present; activation (rescue from dofetilide block), less the hit threshold, % at 10 µM; 310,000 tested, 0.51% active;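 active means activation above the mean of controls blocked by dofetilide plus 5 SD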;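 further: thallium influx through hERG after potassium depolarization seen as dye fluorescence rise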
KCNQ1 inh: inhibitors of human KCNQ1 channel, primary screen, cell-based, thallium flux, high-throughput; Potassium voltage-gated channel subfamily KQT member 1 (Homo sapiens), P51787; CHO-K1 KCNQ1, FluxOR thallium flux fluorescence; hits give high values; B-score at 10 µM; 310,000 tested, 1.3% active; AID 2642, 2010;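 active means compounds whose thallium flux B-score, printed positive for inhibition, exceeds three library SD while starting fluorescence stays within three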;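 further: channel opened by potassium depolarization with thallium stimulus after 20 min compound exposure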
KCNK3 block: human KCNK3 channel inhibitors, primary screen, CHO cells, FluxOR thallium flux, B-score. B-score at 10 µM. FluxOR fluorescence; hits give low values. 340,000 tested, 0.84% active;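 active means B-score under library mean minus 4 SD, starting fluorescence ratio at most library mean plus 5 SD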;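 further: more negative B-score means stronger inhibition of thallium flux through KCNK3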
KCNQ1 act: potentiators or activators of KCNQ1 channel, primary screen, cell-based, thallium flux, high-throughput. B-score at 10 µM. CHO-K1 KCNQ1, thallium flux FluxOR fluorescence; hits give high values. 310,000 tested, 0.35% active;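 active means fluorescence ratio B-score, a plate-corrected score, at least three library SD, with initial intensity B-score within 5 SD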
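Assay system: CHO-K1 cells stably expressing KCNQ1; Medium: assay buffer with matched DMSO; Also added: K+/Tl+ depolarizing stimulus; Dosing: single dose; Timing: dye 90 min, compound 20 min, room temperature; Measured by: kinetic FluxOR thallium fluorescence, 10-s 1-Hz baseline, 110-s post-stimulus read; Read-out: peak-minus-minimum fluorescence over initial fluorescence, negative-control normalized, B-scored.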
Kir21 block: inhibitors of mouse Kir2.1 inward-rectifier potassium channel; HEK293-Kir2.1, FluxOR thallium flux fluorescence; hits give low values; B-score at 10 µM; 310,000 tested, 0.85% active; AID 1672, 2009;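 active means fluorescence ratio B-score at or below minus 3 SD of library scores, with starting-brightness B-score within 2 SD, cut at about -4.2 in these data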;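 further: channel flux triggered by added potassium and thallium sulfate stimulus; B-score of peak minus minimum fluorescence over baseline after thallium stimulus; more negative B-score means stronger Kir2.1 block with less thallium influx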
Target sequence (P35561 whole entry, looked up): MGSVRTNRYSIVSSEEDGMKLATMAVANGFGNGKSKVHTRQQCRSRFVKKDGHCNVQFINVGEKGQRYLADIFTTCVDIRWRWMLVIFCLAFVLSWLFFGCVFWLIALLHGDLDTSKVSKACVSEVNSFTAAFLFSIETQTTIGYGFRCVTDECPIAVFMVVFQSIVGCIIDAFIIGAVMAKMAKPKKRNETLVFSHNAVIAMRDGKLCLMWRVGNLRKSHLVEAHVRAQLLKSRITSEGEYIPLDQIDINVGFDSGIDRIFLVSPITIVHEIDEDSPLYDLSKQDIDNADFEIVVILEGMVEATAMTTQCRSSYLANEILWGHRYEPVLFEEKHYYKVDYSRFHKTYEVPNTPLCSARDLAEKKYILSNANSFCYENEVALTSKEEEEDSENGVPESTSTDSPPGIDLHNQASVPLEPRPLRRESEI
KCNK9 inh: KCNK9 potassium channel inhibitors, primary screen, HEK293 cells, thallium flux; Potassium channel subfamily K member 9 (Homo sapiens), Q9NPC2; FluxOR thallium flux fluorescence; hits give low values; B-score at 10 µM; 310,000 tested, 1.2% active; AID 488922, 2010;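 active means ratio B-score over 3 SD below the library mean, with starting fluorescence within 5 SD of its mean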;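 further: negative B-score means less thallium flux so channel inhibition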
Active calls of the source: *; i = inactive; . = no result given. This is a sample that favours compounds with a hit; in the whole collection about 3.8% have one here.

SMILES	hERG rescue	KCNQ1 inh	KCNK3 block	KCNQ1 act	Kir21 block	KCNK9 inh
CCN1C(=O)[C@@H]2[C@H](C1=O)[C@@H]1C(=O)Nc3ccccc3C(=O)N1[C@@H]2c1cccc(Cl)c1	-4.1	i	i	i	0.18	i
CCC(C)(C)n1nnnc1C(c1cccnc1)N1CCC(Cc2ccccc2)CC1 (stereo not given)	-12.7	i	i	i	0.71	-7.6*
O=C1NC(=O)C(Cc2ccc(O)cc2)N1 (stereo not given)	.	.	i	.	.	.
CC1CN(C(=O)CCC(=O)NCc2ccccc2Cl)c2ccccc2S1 (stereo not given)	-8.5	i	i	i	-1.63	i
COc1cc(C2Nc3cc(C)c(C)cc3NC3=C2C(=O)CC(C)(C)C3)ccc1OC(C)=O (stereo not given)	-5.4	i	i	i	-0.05	i
CCC(C(=O)OCC(=O)NC(=O)c1ccccc1OC)c1ccccc1 (stereo not given)	-14.7	i	i	i	-8.06*	i
COc1ccc(-c2noc3c2-c2nc(-c4ccc(Br)cc4)sc2CC3)cc1	-7.5	i	i	i	-1.27	i
Cc1nn(-c2nc3ccccc3[nH]2)c(=O)c2ccccc12	-3.6	i	i	i	-0.49	i
COc1ccc(S(=O)(=O)N2CC(C)N(C(=O)N3CCOCC3)C2)cc1 (stereo not given)	-10.4	i	i	i	-0.66	i
O=C(NN1C(=O)/C(=C/c2cccnc2)SC1=S)C(c1ccccc1)c1ccccc1	-16.9	6*	i	i	-0.09	i
Oc1ccc(/C=N/Nc2ncc(Cl)cc2Cl)cc1	-1.2	i	i	i	-1.1	i
CCOC(=O)N1CCN(c2nc3ccccc3nc2C(C#N)C(=O)NCCc2ccccc2)CC1 (stereo not given)	-13.9	8*	i	i	0.38	i
C#CCN(CC=C)C(=O)c1ccc(OC2CCN(S(=O)(=O)N(C)C)CC2)cc1	-8.5	i	i	i	0	i
CCN1C(=O)[C@@H]2[C@@H](c3ccc(-c4ccc(OC)cc4)c(OC)c3)N3CCCC[C@@]3(C(=O)OC)[C@@H]2C1=O	.	.	i	.	.	.
O=C(CSc1n[nH]c(-c2ccc(S(=O)(=O)N3CCCCC3)cc2)n1)Nc1nccs1	6.5*	i	i	i	1.91	i
COc1ccc(-c2cn3nc(SCC(=O)NC4CCCCC4)ccc3n2)cc1	5.3*	i	i	i	-2.39	i
CCOC(=O)c1c(N/C=C(\C#N)c2nc(-c3ccc(OC(C)=O)cc3)cs2)sc2c1CCC2	.	.	i	.	.	.
CCC(C)c1ccc(NC(=S)N2CCN(S(C)(=O)=O)CC2)cc1 (stereo not given)	-5.5	i	i	i	-0.6	i
CC1(C)CC(N(Cc2ccc(F)cc2)C(=O)c2ccc(F)cc2)CCO1 (stereo not given)	-3.5	i	i	i	-0.56	i
Cc1onc(-c2ccccc2Cl)c1C(=O)NCc1cccnc1	-6.2	i	i	i	0.74	i
CC(O)C(NC(=O)OCc1ccccc1)C(=O)OCc1ccccc1 (stereo not given)	.	.	i	.	.	.
CC1Cc2ccccc2N1C(=O)C1CC(=O)N(c2ccccc2)C1 (stereo not given)	-5.8	i	i	i	1.34	i
Cc1ccc(NC(=S)Nc2ccc(Cl)c(Cl)c2)c(OC(F)F)c1	-35.0	9*	i	i	-2.64	i
CCOc1cc(CNCCO)cc(Br)c1OCc1ccccc1Cl	-9.2	i	i	i	-8.98*	i
COc1ccccc1/C=C/C(=O)c1cc(Br)ccc1OC(=O)c1ccco1	5.0*	i	i	i	0.29	i
SMILES	hERG rescue	KCNQ1 inh	KCNK3 block	KCNQ1 act	Kir21 block	KCNK9 inh
CC(=O)c1c(C)[nH]c(C(=O)CN2CCN(S(=O)(=O)c3ccccc3[N+](=O)[O-])CC2)c1C	.	.	i	.	.	.
C=CCNc1nc(-c2cc3ccccc3o2)cs1	-3.8	i	i	i	-0.28	i
CCN1CCN(CC(=O)Nc2c(OC)cccc2OC)CC1	-3.7	i	i	i	-1.26	i
CN(C)c1ccc(/C=C/c2cc[n+](C)cc2)cc1	-14.9	7*	i	i	-4.6	i
COc1ccc(CC(=O)N/N=C(/C)CC(=O)N(C)c2ccccc2)cc1	-8.9	i	i	i	-0.72	i
CC(C)N(Cc1ccccc1)C(=S)NCc1ccccc1	-9.3	i	i	i	-4.21*	i
COC(=O)c1ccc2c(c1C(=O)OC)CN(S(=O)(=O)C(C)(C)C)[C@H]2CCO	.	.	i	.	.	.
COCCOC(=O)C1=C(C)NC(=O)NC1c1cn(-c2ccccc2)nc1-c1cccs1 (stereo not given)	-12.6	i	i	i	-2.85	i
COc1ccc(C(=O)N=c2sc3c(C)ccc(OC)c3n2C)cc1	-10.2	i	i	i	-0.42	-7.02*
Cc1ccc(C)c(Cn2c(O)c(N=NC(=S)Nc3ccccc3F)c3ccccc32)c1	4.7*	i	i	i	-0.06	i
Cc1cccc(CN2CCCC(C(=O)Nc3ccccc3Oc3cccnc3)C2)c1 (stereo not given)	-3.4	i	i	i	-5.51*	i
CCOC(=O)C1CCN(C(=O)c2ccccc2NC(=O)C2=C(C)OCCS2)CC1	-6.7	i	i	i	0.27	i
COc1cccc(NC(=O)C(c2ccccc2)N2CCCCC2)c1 (stereo not given)	-10.4	i	i	i	-1.41	i
C/C(=N\NC(=O)c1ccc(CSc2nc(C)cc(C)n2)cc1)c1ccco1	-7.3	i	i	i	-2.04	i
CC[n+]1ccccc1/C=C/c1ccc(N(C)C)cc1	-32.7	8*	i	i	-0.1	i
COc1cccc(/C=C2\C(=O)N(c3cccc(C)c3)C(=O)c3ccccc32)c1	-10.0	i	i	i	-9.21*	i
OCCNCc1cc(Br)ccc1OCc1ccc(Cl)cc1	-23.7	i	i	i	-4.95*	i
Fc1cc(F)c2nc(N3CCCCC3)sc2c1	5.1*	i	i	i	0.01	i
